Active and inactive are the calls of the source. The rule behind the calls is not given here.
Tests used:
C2C12 [1] = test: Osteogenic activity in mouse C2C12 cells assessed as increase of Runx2 mRNA expression at 50 nM after 6 days by RT-PCR analysis relative to control; type: functional
Method in brief: (§1)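 Quantitative real-time PCR of mRNA from C2C12 cells, 1 × 10^6 cells per 60-mm plate, treated 6 days; rhBMP-2 at 300 ng/mL served as reference osteoblastogenesis inducer.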

C2C12 [2] = test: Osteogenic activity in mouse C2C12 cells assessed as increase of BMP2 mRNA expression at up to 50 nM after 6 days by RT-PCR analysis; type: functional, cell-based; method in brief: as §1
C2C12 [3] = test: Osteogenic activity in mouse C2C12 cells assessed as increase of BMP4 mRNA expression at up to 50 nM after 6 days by RT-PCR analysis; type: functional, cell-based; method in brief: as §1
C2C12 [4] = test: Osteogenic activity in mouse C2C12 cells assessed as increase of BMP6 mRNA expression at up to 50 nM after 6 days by RT-PCR analysis; type: functional, cell-based; method in brief: as §1
C2C12 [5] = test: Osteogenic activity in mouse C2C12 cells assessed as increase of BMP7 mRNA expression at up to 50 nM after 6 days by RT-PCR analysis; type: functional, cell-based; method in brief: as §1
C2C12 [6] = test: Osteogenic activity in mouse C2C12 cells assessed as increase of BMP9 mRNA expression at up to 50 nM after 6 days by RT-PCR analysis; type: functional, cell-based; method in brief: as §1
C2C12 [7] = test: Osteogenic activity in mouse C2C12 cells assessed as inhibition of multinucleated osteoclasts formation after 6 days; type: functional, cell-based
Mus musculus [8] = test: Osteogenic activity in mouse assessed as induction of woven bone formation at 10 uM administered with collagen sponges in calvarial bone after 3 weeks; type: functional, organism-based
Method in brief: (§2)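 Collagen sponges holding 5 μL of compound solution or PBS vehicle placed onto mouse calvarial bones; after 3-week implantation calvariae removed, fixed, decalcified, paraffin-embedded and sectioned for histology of woven bone formation.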

Mus musculus [9] = test: Osteogenic activity in mouse assessed as induction of woven bone formation at 50 uM administered with collagen sponges in calvarial bone after 3 weeks; type: functional, organism-based; method in brief: as §2
Oryctolagus cuniculus = species on record: Oryctolagus cuniculus; test: Osteogenic activity in rabbit calvarial bone fracture healing model assessed as bone formation at 100 to 200 nM after 4 weeks; type: functional
C2C12 [10] = test: Cytotoxicity against mouse C2C12 cells up to 100 uM after 3 days; type: cell-based; details: c2c12, 72 h
C2C12 [11] = test: Inhibition of HDAC in mouse C2C12 cells at 5 to 100 nM after 24 hrs by fluorescence assay; type: cell-based
Method in brief: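 Total HDAC activity in intact C2C12 cells, 4 × 10^3 cells/well, cultured 24 h, pretreated with compound 1 h, then incubated with fluorogenic deacetylase Lysyl substrate; HDAC activity read by fluorescence per kit protocol.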

C2C12 [12] = test: Inhibition of HDAC in mouse C2C12 cells assessed as increase of acetylated histone level after 24 hrs by Western blotting; type: cell-based
Method in brief: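 C2C12 cells, 2 × 10^6 cells per 100-mm plate, cultured 24 h, then treated 24 h; protein extracts analysed for hyperacetylated histones by Western blot with actin as loading control.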

C2C12 [13] = test: Induction of osteoblast differentiation in mouse C2C12 cells assessed as increase of alkaline phosphatase expression after 6 days; type: functional, cell-based
Method in brief: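 C2C12 cells, 4 × 10^3 cells/well, cultured 24 h, then treated for 6 days with medium changed every 3 days; osteoblast differentiation assessed by alkaline phosphatase staining.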

C2C12 [14] = test: Induction of osteoblast differentiation in mouse C2C12 cells assessed as increase of osteopontin expression up to 100 nM after 6 days; type: functional, cell-based
[15] = target: Runt-related transcription factor 2 (Mus musculus) (UniProt Q08775); test: Activation of Runx2 activity in mouse C2C12 cells at 50 nM after 24 hrs by luciferase reporter gene assay relative to control; type: cell-based
Method in brief: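 6×OSE2-luc plasmid-transfected C2C12 cells, 4 × 10^3 cells/well, cultured 1 day, then 1 day in DMEM with 5% FBS with or without compound; Runx2 activation read as luciferase activity.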

Chain of Runt-related transcription factor 2 (Mus musculus) (Q08775 whole entry): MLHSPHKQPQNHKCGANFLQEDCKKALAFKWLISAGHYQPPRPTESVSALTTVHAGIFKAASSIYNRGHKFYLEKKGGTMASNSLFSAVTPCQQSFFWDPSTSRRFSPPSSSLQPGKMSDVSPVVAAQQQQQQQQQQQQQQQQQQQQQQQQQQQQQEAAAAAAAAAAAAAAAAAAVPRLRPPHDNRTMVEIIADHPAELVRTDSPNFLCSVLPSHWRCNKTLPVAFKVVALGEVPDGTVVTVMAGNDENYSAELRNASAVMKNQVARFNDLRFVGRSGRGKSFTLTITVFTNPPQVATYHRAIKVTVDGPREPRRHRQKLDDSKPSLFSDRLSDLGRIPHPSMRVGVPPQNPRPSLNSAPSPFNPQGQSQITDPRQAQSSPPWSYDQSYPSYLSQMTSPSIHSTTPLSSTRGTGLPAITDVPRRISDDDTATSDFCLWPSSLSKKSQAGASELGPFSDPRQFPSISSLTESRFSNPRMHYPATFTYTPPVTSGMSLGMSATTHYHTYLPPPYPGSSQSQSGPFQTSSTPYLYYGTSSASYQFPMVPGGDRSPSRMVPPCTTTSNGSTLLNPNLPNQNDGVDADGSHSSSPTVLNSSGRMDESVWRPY

## CCCCCCCC(=O)SCC/C=C/[C@@H]1CC(=O)NCc2nc(cs2)C2=N[C@@](C)(CS2)C(=O)N[C@@H](C(C)C)C(=O)O1 [LARGAZOLE]
C2C12 [1]
  fold change (FC): 3
C2C12 [2]
  Activity: Active
C2C12 [3]
  Activity: Active
C2C12 [4]
  Activity: Active
C2C12 [5]
  Activity: Active
C2C12 [6]
  Activity: Active
C2C12 [7]
  Activity: Active
Mus musculus [8]
  Activity: Active
Mus musculus [9]
  Activity: Active
Oryctolagus cuniculus
  Activity: Active
C2C12 [10]
  Activity: Non-toxic
C2C12 [11]
  inhibition: Active
C2C12 [12]
  inhibition: Dose-dependent effect
C2C12 [13]
  Activity: Active
C2C12 [14]
  Activity: Active
[15]
  fold change (FC): 29

Reference: ChEMBL document CHEMBL1671848, “In Vitro and In Vivo Osteogenic Activity of Largazole” (ACS Med Chem Lett, 2011)
